Source: ChEMBL document CHEMBL1156597, “Structure-activity relationship of kahalalide F synthetic analogues” (J Med Chem, 2008)

Experiments:
[1] = test system: PANC-1; assay: Cytotoxicity against human PANC1 cells after 48 hrs by SRB assay; assay type: functional; details: PANC-1, 48 h; for CC50: read-out: LC50 (the source's name)
Method in brief: (§1)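 Cells grown in RPMI 1640 with 10% FBS and penicillin/streptomycin at 37 °C and 5% CO₂, trypsinized, then seeded at 5 × 10³/well. After 18 h drug-free attachment, samples in DMSO/EtOH/PBS (0.5:0.5:99) were added for 48 h continuous exposure. Cells were fixed with cold TCA (1 h, 4 °C) and stained with SRB (10 min). Tris-solubilized stain read at 490 nm. Triplicate wells, mean ± SD; GI₅₀ derived.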

[2] = test system: HeLa; assay: Cytotoxicity against human HeLa cells after 48 hrs by SRB assay; assay type: functional; details: for CC50: read-out: LC50 (the source's name); method in brief: as §1
[3] = Cytotoxicity against human IGROV cells after 48 hrs by SRB assay; assay type: functional; details: for CC50: read-out: LC50 (the source's name); method in brief: as §1
[4] = test system: LoVo; assay: Cytotoxicity against human doxorubicin resistant LoVo cells after 48 hrs by SRB assay; assay type: functional; details: for CC50: read-out: LC50 (the source's name); method in brief: as §1
[5] = Cytotoxicity against human IGROV-ET cells after 48 hrs by SRB assay; assay type: functional; details: for CC50: read-out: LC50 (the source's name); method in brief: as §1
[6] = test system: A549; assay: Cytotoxicity against human A549 cells after 48 hrs by SRB assay; assay type: functional, cell-based; details: Homo sapiens, A549, 48 h; method in brief: as §1
[7] = test system: DU-145; assay: Cytotoxicity against human DU145 cells after 48 hrs by SRB assay; assay type: functional, cell-based; details: Homo sapiens, DU-145, 48 h; for CC50: read-out: LC50 (the source's name); method in brief: as §1
[8] = test system: SK-MEL-28; assay: Cytotoxicity against human SK-MEL-28 cells after 48 hrs by SRB assay; assay type: functional, cell-based; details: Homo sapiens, SK-MEL-28, 48 h; for CC50: read-out: LC50 (the source's name); method in brief: as §1
[9] = test system: HT-29; assay: Cytotoxicity against human HT29 cells after 48 hrs by SRB assay; assay type: functional, cell-based; details: Homo sapiens, HT-29, 48 h; for CC50: read-out: LC50 (the source's name); method in brief: as §1
[10] = test system: LoVo; assay: Cytotoxicity against human LoVo cells after 48 hrs by SRB assay; assay type: functional; details: for CC50: read-out: LC50 (the source's name)
[11] = test system: SK-BR-3; assay: Cytotoxicity against human SKBR3 cells after 48 hrs by SRB assay; assay type: functional; details: SK-BR-3, 48 h; for CC50: read-out: LC50 (the source's name); method in brief: as §1
[12] = Cytotoxicity against human HeLa-APL cells after 48 hrs by SRB assay; assay type: functional; method in brief: as §1
[13] = test system: K562; assay: Cytotoxicity against human K562 cells after 48 hrs by SRB assay; assay type: functional; details: K562, 48 h; for CC50: read-out: LC50 (the source's name); method in brief: as §1

Structure (SMILES) | GI50 [1] [µM] | TGI [1] [µM] | CC50 [1] [µM] | CC50 [2] [µM] | CC50 [3] [µM] | GI50 [4] [µM] | TGI [4] [µM] | CC50 [4] [µM] | CC50 [5] [µM] | LC50 [6] [µM] | GI50 ([7]; read-out: GI50) [µM] | CC50 [7] [µM] | GI50 ([8]; read-out: GI50) [µM] | CC50 [8] [µM] | CC50 [9] [µM] | GI50 [10] [µM] | TGI [10] [µM] | CC50 [10] [µM] | LC50 (concentration giving 50% net cell kill) [12] [µM] | CC50 [13] [µM] | also measured
C/C=C1\NC(=O)[C@H](Cc2ccc(Cl)c(Cl)c2)NC(=O)[C@@H](C(C)C)NC(=O)[C@@H]([C@H](C)CC)NC(=O)[C@H](NC(=O)[C@H](NC(=O)[C@H](CCCN)NC(=O)[C@H]2CCCN2C(=O)[C@H](NC(=O)[C@@H](NC(=O)[C@@H](NC(=O)[C@H](NC(=O)CC[C@@H](C)CC)C(C)C)[C@@H](C)O)C(C)C)C(C)C)[C@H](C)CC)[C@H](C)OC(=O)[C@H](C(C)C)NC1=O | 2.09 | 1.95 | 1.81 | 1.1 | 0.567 | 0.299 | 0.248 | 0.134 | 0.539 | 6.27 | 0.266 | 0.734 | 0.587 | 1.21 | 0.201 | 0.426 | 0.451 | 0.319 | 1.14 | 1.85 | GI50 [2]: 0.493 µM; TGI [2]: 0.813 µM; GI50 [3]: 0.329 µM; GI50 ([3]; read-out: GI50): 0.383 µM; GI50 [5]: 0.379 µM; GI50 ([5]; read-out: GI50): 0.246 µM; GI50 [6]: 0.206 µM; GI50 ([6]; read-out: GI50): 0.11 µM; GI50 [7]: 0.37 µM; GI50 [8]: 0.852 µM; TGI [11]: 0.368 µM; GI50 ([11]; read-out: GI50): 0.283 µM; CC50 [11]: 1.03 µM; GI50 [12]: 1.02 µM; TGI [12]: 1.08 µM
C/C=C1\NC(=O)[C@@H]2Cc3ccccc3CN2C(=O)[C@@H](C(C)C)NC(=O)[C@@H]([C@H](C)CC)NC(=O)[C@H](NC(=O)[C@H](NC(=O)[C@H](CCCN)NC(=O)[C@H]2CCCN2C(=O)[C@H](NC(=O)[C@@H](NC(=O)[C@@H](NC(=O)[C@H](NC(=O)CC[C@@H](C)CC)C(C)C)[C@@H](C)O)C(C)C)C(C)C)[C@H](C)CC)[C@H](C)OC(=O)[C@H](C(C)C)NC1=O |  |  | 2.01 | 1.14 | 7.45 | 0.718 | 1.25 | 1.82 | 0.572 | 1.2 | 4.16 | 1.93 | 1.62 | 2.09 | 0.726 | 2.82 | 2.91 | 3.03 | 1.19 | 2.68 | TGI [6]: 1.44 µM; GI50 ([6]; read-out: GI50): 1.75 µM; TGI [7]: 3.83 µM; TGI [8]: 1.93 µM; TGI [11]: 1.9 µM; GI50 ([11]; read-out: GI50): 2.3 µM; CC50 [11]: 0.296 µM; GI50 [13]: 4.89 µM; TGI [13]: 4.26 µM
C/C=C1\NC(=O)[C@H](Cc2ccccc2)NC(=O)[C@@H](C(C)C)NC(=O)[C@@H]([C@H](C)CC)NC(=O)[C@H](NC(=O)[C@H](NC(=O)[C@H](CCCNC(=O)CCC2CCCCC2)NC(=O)[C@H]2CCCN2C(=O)[C@H](NC(=O)[C@@H](NC(=O)[C@@H](NC(=O)[C@H](NC(=O)CCCC(C)C)C(C)C)[C@@H](C)O)C(C)C)C(C)C)[C@H](C)CC)[C@H](C)OC(=O)[C@H](C(C)C)NC1=O |  |  | 0.163 | 0.799 | 0.459 | 0.0935 | 0.0937 | 0.0938 | 0.547 | 0.365 | 0.0766 | 0.853 | 0.0943 | 0.327 | 0.13 | 0.0392 | 0.0634 | 0.201 | 0.893 | 0.0177 | GI50 [2]: 0.0836 µM; TGI [2]: 0.175 µM; GI50 [3]: 0.0898 µM; GI50 ([3]; read-out: GI50): 0.0481 µM; GI50 [5]: 0.158 µM; GI50 ([5]; read-out: GI50): 0.103 µM; GI50 [6]: 0.196 µM; GI50 ([6]; read-out: GI50): 0.109 µM; GI50 [7]: 0.176 µM; GI50 [8]: 0.15 µM; GI50 [9]: 0.0666 µM; TGI [9]: 0.085 µM; GI50 [11]: 0.039 µM; GI50 ([11]; read-out: GI50): 0.0362 µM; CC50 [11]: 0.0947 µM; GI50 [12]: 0.166 µM; TGI [12]: 0.264 µM
C/C=C1\NC(=O)[C@H](Cc2ccccc2)NC(=O)[C@@H](C(C)C)NC(=O)[C@@H]([C@H](C)CC)NC(=O)[C@H](NC(=O)[C@H](NC(=O)[C@H](CCCNC(=O)C[C@](OC)(c2ccccc2)C(F)(F)F)NC(=O)[C@H]2CCCN2C(=O)[C@H](NC(=O)[C@@H](NC(=O)[C@@H](NC(=O)[C@H](NC(=O)CCCC(C)C)C(C)C)[C@@H](C)O)C(C)C)C(C)C)[C@H](C)CC)[C@H](C)OC(=O)[C@H](C(C)C)NC1=O | 1.55 | 1.55 | 1.55 | 0.842 | 0.442 |  |  | 0.119 | 0.479 | 1.01 | 0.886 | 0.812 | 1.04 | 1.04 | 0.311 | 0.0927 | 0.0914 | 0.0909 | 0.85 | 1.69 | GI50 [2]: 0.537 µM; TGI [2]: 0.842 µM; GI50 [3]: 0.313 µM; GI50 ([3]; read-out: GI50): 0.245 µM; GI50 [5]: 0.397 µM; GI50 ([5]; read-out: GI50): 0.344 µM; TGI [6]: 1.01 µM; GI50 ([6]; read-out: GI50): 1.01 µM; GI50 [7]: 0.812 µM; TGI [8]: 1.04 µM; GI50 [9]: 0.148 µM; TGI [9]: 0.147 µM; GI50 [11]: 0.0958 µM; GI50 ([11]; read-out: GI50): 0.0918 µM; CC50 [11]: 0.158 µM; GI50 [12]: 0.554 µM; TGI [12]: 0.615 µM; GI50 [13]: 1.11 µM; TGI [13]: 1.69 µM
C/C=C1\NC(=O)[C@H](Cc2ccccc2)NC(=O)[C@H](C(C)C)NC(=O)[C@@H]([C@H](C)CC)NC(=O)[C@H](NC(=O)[C@H](NC(=O)[C@H](CCCN)NC(=O)[C@H]2CCCN2C(=O)[C@H](NC(=O)[C@@H](NC(=O)[C@@H](NC(=O)[C@H](NC(=O)CCCC(C)C)C(C)C)[C@@H](C)O)C(C)C)C(C)C)[C@H](C)CC)[C@H](C)OC(=O)[C@H](C(C)C)NC1=O | 1.68 | 4.98 | 2.83 | 1.61 | 1.39 |  |  | 5.06 | 1.17 | 1.83 |  | 1.7 |  | 1.99 | 5.26 | 5.49 | 8.66 | 5.04 | 1.84 | 4.27 | TGI [5]: 2.86 µM; GI50 ([5]; read-out: GI50): 1.22 µM
CC[C@@H](C)[C@@H](NC(=O)[C@H](CCCN)NC(=O)[C@H]1CCCN1C(=O)[C@H](NC(=O)[C@@H](NC(=O)[C@@H](NC(=O)[C@H](NC(=O)CCCC(C)C)C(C)C)[C@@H](C)O)C(C)C)C(C)C)C(=O)N[C@H]1C(=O)N[C@H]([C@H](C)CC)C(=O)N[C@H](C(C)C)C(=O)N[C@@H](Cc2ccccc2)C(=O)N[C@H](CC)C(=O)N[C@@H](C(C)C)C(=O)O[C@H]1C | 4.09 | 4.98 | 2.83 | 1.6 | 0.963 | 1.76 | 2 | 2.28 | 0.748 | 1.83 | 3.26 | 1.7 | 3.1 | 1.98 | 3.21 | 2.63 | 2.74 | 2.83 | 1.84 | 2.73 | TGI [6]: 3.02 µM; GI50 ([6]; read-out: GI50): 3.23 µM; TGI [7]: 3.04 µM; TGI [8]: 3.36 µM; GI50 [9]: 3.66 µM; TGI [9]: 3.41 µM
CC[C@@H]1NC(=O)[C@H](Cc2ccccc2)NC(=O)[C@@H](C(C)C)NC(=O)[C@@H]([C@H](C)CC)NC(=O)[C@H](NC(=O)[C@H](NC(=O)[C@H](CCCN)NC(=O)[C@H]2CCCN2C(=O)[C@H](NC(=O)[C@@H](NC(=O)[C@@H](NC(=O)[C@H](NC(=O)CCCC(C)C)C(C)C)[C@@H](C)O)C(C)C)C(C)C)[C@H](C)CC)[C@H](C)OC(=O)[C@H](C(C)C)NC1=O | 3.09 | 4.98 | 2.83 | 1.6 | 1.39 | 2.72 | 2.82 | 2.93 | 1.17 | 1.83 | 3.05 | 1.7 | 4.48 | 1.98 | 5.25 | 3.03 | 3.86 | 4.93 | 1.84 | 4.26 | TGI [3]: 2.22 µM; GI50 ([3]; read-out: GI50): 2.81 µM; TGI [5]: 1.43 µM; GI50 ([5]; read-out: GI50): 1.64 µM; TGI [7]: 3.07 µM; TGI [8]: 3.83 µM; GI50 [9]: 7.35 µM; TGI [9]: 9.27 µM
